Experimental data gathered from unrelated publications.
Each line is one published result; the experiments were not run side by side.
Cell line: A549
Read-out: cell growth or viability

| Structure (SMILES) | technique | time | IC50 |
| --- | --- | --- | --- |
| CC[C@H](C)[C@H](NC(=O)[C@H](CC(C)C)NC(=O)[C@H](CCCCN)NC(=O)[C@H](CCCCN)NC(=O)[C@H](CC(C)C)NC(=O)[C@H](CCCNC(=N)N)NC(=O)[C@H](CCCCN)NC(=O)[C@@H](N)CC(C)C)C(=O)N[C@@H](CCCCN)C(=O)N[C@@H](CCCCN)C(=O)N[C@@H](CC(C)C)C(=O)N[C@@H](CCCNC(=N)N)C(=O)N[C@@H](CCCCN)C(N)=O | MTT | 24 h | 100 µM |
| C#CC[C@@H]1NC(=O)[C@@H](CCCNC(=N)N)NC(=O)[C@H]([C@@H](C)O)NC(=O)[C@@H](CCCN)NC(=O)[C@H](Cc2ccccc2)NC(=O)[C@@H](Cc2ccccc2)NC1=O | ATP luminescence |  | > 100 µM |
| N.N.[Cl][Pt][Cl] | MTT | 48 h | 46.4 µM |
| c1ccc([Se][Au]=[c]2n(C3CCCCC3)ccn2C2CCCCC2)cc1 | crystal violet |  | 0.9 µM |
| CC(C)[C@H](NC(=O)[C@H](Cc1c[nH]cn1)NC(=O)[C@H](Cc1c[nH]c2ccccc12)NC(=O)[C@H](Cc1c[nH]cn1)NC(=O)[C@H](C)NC(=O)[C@H](CCCCN)NC(=O)[C@H](Cc1c[nH]c2ccccc12)NC(=O)[C@H](Cc1c[nH]c2ccccc12)NC(=O)[C@H](CCCNC(=N)N)NC(=O)[C@H](Cc1c[nH]c2ccccc12)NC(=O)[C@H](CCCNC(=N)N)NC(=O)[C@@H](N)CCCNC(=N)N)C(=O)N[C@@H](Cc1c[nH]c2ccccc12)C(N)=O | MTT | 24 h | 240 µM |
| COC(=O)c1cc(C(C)=NNc2nc(-c3ccc(S(=O)(=O)F)cc3)cs2)ccc1O | MTT | 96 h | 65 µM |
| CC(C)C[C@H](NC(=O)[C@@H]1CCCN1C(=O)[C@H](Cc1ccc(O)cc1)NC(=O)[C@H](CCCCN)NC(=O)[C@H](CCCCN)NC(=O)[C@H](CS)NC(=O)[C@H](CC(C)C)NC(=O)[C@H](CCCCN)NC(=O)[C@H](CCCCN)NC(=O)[C@H](Cc1ccccc1)NC(=O)[C@H](CC(C)C)NC(=O)[C@H](CCCCN)NC(=O)[C@@H](N)CCCNC(=N)N)C(N)=O | MTT | 24 h | 258 µM |
| N.N.[Cl][Pt][Cl] | MTT | 72 h | 50.8 µM |
| CC(C)[C@@H]1NC(=O)[C@@H](CCCNC(=N)N)NC(=O)[C@H]([C@@H](C)O)NC(=O)[C@@H](CCCNC(=N)N)NC(=O)[C@H](Cc2ccccc2)NC(=O)[C@@H](Cc2ccccc2)NC1=O | ATP luminescence |  | 61.7 µM |
